Reference: ChEMBL document CHEMBL3994573, “Cytotoxic Lanostanoids from Poria cocos” (J Nat Prod, 2016)

Test system: CCRF-CEM
Assay: Antiproliferative activity against human CCRF-CEM cells after 72 hrs by MTT assay
Assay type: functional, cell-based
Conditions: not given
Procedure, shortened: (§1)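 Leukemia cells (ATCC) grown in RPMI-1640 with 10% FCS, 2 mM glutamine, penicillin/streptomycin at 37 °C, 5% CO2. Seeded at 4 × 10^4 per well. Exposed 72 h to 1.25, 2.5, 5, 10 and 20 μg/mL (DMSO under 0.02%). MTT formazan dissolved in DMSO, read as OD570 − OD620. IC50 = concentration giving half the control absorbance. n = 4 wells per experiment, four separate experiments, ± SD.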

SMILES | IC50 [µM]
CC(C)=CCC[C@@H](C(=O)O)[C@H]1[C@H](O)C[C@@]2(C)C3=CC[C@H]4C(C)(C)[C@@H](O)CC[C@]4(C)C3=CC[C@]12C | > 40
C=C(CC[C@@H](C(=O)O)[C@H]1[C@H](O)C[C@@]2(C)C3=CC[C@H]4C(C)(C)[C@@H](OC(C)=O)CC[C@]4(C)C3=CC[C@]12C)C(C)C | 2.7
C=C(CC[C@@H](C(=O)O)[C@H]1[C@H](O)C[C@@]2(C)C3=C(CC[C@]12C)[C@@]1(C)CC[C@H](O)C(C)(C)[C@@H]1CC3=O)C(C)C | > 40
C=C(CC[C@@H](C(=O)O)[C@H]1[C@H](O)C[C@@]2(C)C3=CC[C@H]4C(C)(C)[C@H](O)CC[C@]4(C)C3=CC[C@]12C)C(C)C | > 40
C=C(CC[C@@H](C(=O)O)[C@H]1CC[C@@]2(C)C3=CC[C@H]4C(C)(C)[C@@H](O)CC[C@]4(C)C3=CC[C@]12C)C(C)C [DEHYDROEBURICOIC ACID] | 6.3
CC(C)=CCC[C@@H](C(=O)O)[C@H]1CC[C@@]2(C)C3=CC[C@H]4C(C)(C)[C@@H](O)CC[C@]4(C)C3=CC[C@]12C [DEHYDROTRAMETENOLIC ACID] | 13.1
C=C(CC[C@@H](C(=O)O)[C@H]1[C@H](O)C[C@@]2(C)C3=CC[C@H]4C(C)(C)[C@@H](O)CC[C@]4(C)C3=CC[C@]12C)C(C)C [DEHYDROTUMULOSIC ACID] | > 40
COc1cccc2c1C(=O)c1c(O)c3c(c(O)c1C2=O)C[C@@](O)(C(=O)CO)C[C@@H]3O[C@H]1C[C@H](N)[C@H](O)[C@H](C)O1 [DOXORUBICIN] | 0.01
C=C(CC[C@@H](C(=O)O)[C@H]1[C@H](O)C[C@@]2(C)C3=CC[C@H]4C(C)(C)C(=O)CC[C@]4(C)C3=CC[C@]12C)C(C)C [POLYPORENIC ACID B] | 25.5
C=C(CC[C@@H](C(=O)O)[C@H]1[C@H](O)C[C@@]2(C)C3=CC[C@@H](C(=C)C)[C@](C)(CCC(=O)O)C3=CC[C@]12C)C(C)C [PORICOIC ACID A] | > 40

Test system: MOLT-4
Assay: Antiproliferative activity against human MOLT4 cells after 72 hrs by MTT assay
Assay type: functional, cell-based
Conditions: MOLT-4, 72 h
Procedure, shortened: as §1

SMILES | IC50 [µM]
CC(C)=CCC[C@@H](C(=O)O)[C@H]1[C@H](O)C[C@@]2(C)C3=CC[C@H]4C(C)(C)[C@@H](O)CC[C@]4(C)C3=CC[C@]12C | > 40
C=C(CC[C@@H](C(=O)O)[C@H]1[C@H](O)C[C@@]2(C)C3=CC[C@H]4C(C)(C)[C@@H](OC(C)=O)CC[C@]4(C)C3=CC[C@]12C)C(C)C | 13.8
C=C(CC[C@@H](C(=O)O)[C@H]1[C@H](O)C[C@@]2(C)C3=C(CC[C@]12C)[C@@]1(C)CC[C@H](O)C(C)(C)[C@@H]1CC3=O)C(C)C | > 40
C=C(CC[C@@H](C(=O)O)[C@H]1[C@H](O)C[C@@]2(C)C3=CC[C@H]4C(C)(C)[C@H](O)CC[C@]4(C)C3=CC[C@]12C)C(C)C | > 40
C=C(CC[C@@H](C(=O)O)[C@H]1CC[C@@]2(C)C3=CC[C@H]4C(C)(C)[C@@H](O)CC[C@]4(C)C3=CC[C@]12C)C(C)C [DEHYDROEBURICOIC ACID] | 14.3
CC(C)=CCC[C@@H](C(=O)O)[C@H]1CC[C@@]2(C)C3=CC[C@H]4C(C)(C)[C@@H](O)CC[C@]4(C)C3=CC[C@]12C [DEHYDROTRAMETENOLIC ACID] | 16.2
C=C(CC[C@@H](C(=O)O)[C@H]1[C@H](O)C[C@@]2(C)C3=CC[C@H]4C(C)(C)[C@@H](O)CC[C@]4(C)C3=CC[C@]12C)C(C)C [DEHYDROTUMULOSIC ACID] | > 40
COc1cccc2c1C(=O)c1c(O)c3c(c(O)c1C2=O)C[C@@](O)(C(=O)CO)C[C@@H]3O[C@H]1C[C@H](N)[C@H](O)[C@H](C)O1 [DOXORUBICIN] | 0.01
C=C(CC[C@@H](C(=O)O)[C@H]1[C@H](O)C[C@@]2(C)C3=CC[C@H]4C(C)(C)C(=O)CC[C@]4(C)C3=CC[C@]12C)C(C)C [POLYPORENIC ACID B] | 27.6
C=C(CC[C@@H](C(=O)O)[C@H]1[C@H](O)C[C@@]2(C)C3=CC[C@@H](C(=C)C)[C@](C)(CCC(=O)O)C3=CC[C@]12C)C(C)C [PORICOIC ACID A] | > 40

Test system: K562
Assay: Antiproliferative activity against human K562 cells after 72 hrs by MTT assay
Assay type: functional, cell-based
Conditions: K562, 72 h
Procedure, shortened: as §1

SMILES | IC50 [µM]
CC(C)=CCC[C@@H](C(=O)O)[C@H]1[C@H](O)C[C@@]2(C)C3=CC[C@H]4C(C)(C)[C@@H](O)CC[C@]4(C)C3=CC[C@]12C | > 40
C=C(CC[C@@H](C(=O)O)[C@H]1[C@H](O)C[C@@]2(C)C3=CC[C@H]4C(C)(C)[C@@H](OC(C)=O)CC[C@]4(C)C3=CC[C@]12C)C(C)C | 18.6
C=C(CC[C@@H](C(=O)O)[C@H]1[C@H](O)C[C@@]2(C)C3=C(CC[C@]12C)[C@@]1(C)CC[C@H](O)C(C)(C)[C@@H]1CC3=O)C(C)C | > 40
C=C(CC[C@@H](C(=O)O)[C@H]1[C@H](O)C[C@@]2(C)C3=CC[C@H]4C(C)(C)[C@H](O)CC[C@]4(C)C3=CC[C@]12C)C(C)C | > 40
C=C(CC[C@@H](C(=O)O)[C@H]1CC[C@@]2(C)C3=CC[C@H]4C(C)(C)[C@@H](O)CC[C@]4(C)C3=CC[C@]12C)C(C)C [DEHYDROEBURICOIC ACID] | 25.6
CC(C)=CCC[C@@H](C(=O)O)[C@H]1CC[C@@]2(C)C3=CC[C@H]4C(C)(C)[C@@H](O)CC[C@]4(C)C3=CC[C@]12C [DEHYDROTRAMETENOLIC ACID] | 14.8
C=C(CC[C@@H](C(=O)O)[C@H]1[C@H](O)C[C@@]2(C)C3=CC[C@H]4C(C)(C)[C@@H](O)CC[C@]4(C)C3=CC[C@]12C)C(C)C [DEHYDROTUMULOSIC ACID] | > 40
COc1cccc2c1C(=O)c1c(O)c3c(c(O)c1C2=O)C[C@@](O)(C(=O)CO)C[C@@H]3O[C@H]1C[C@H](N)[C@H](O)[C@H](C)O1 [DOXORUBICIN] | 0.5
C=C(CC[C@@H](C(=O)O)[C@H]1[C@H](O)C[C@@]2(C)C3=CC[C@H]4C(C)(C)C(=O)CC[C@]4(C)C3=CC[C@]12C)C(C)C [POLYPORENIC ACID B] | 26.3
C=C(CC[C@@H](C(=O)O)[C@H]1[C@H](O)C[C@@]2(C)C3=CC[C@@H](C(=C)C)[C@](C)(CCC(=O)O)C3=CC[C@]12C)C(C)C [PORICOIC ACID A] | > 40

Test system: HL-60
Assay: Antiproliferative activity against human HL60 cells after 72 hrs by MTT assay
Assay type: functional, cell-based
Conditions: HL-60, 72 h
Procedure, shortened: as §1

SMILES | IC50 [µM]
CC(C)=CCC[C@@H](C(=O)O)[C@H]1[C@H](O)C[C@@]2(C)C3=CC[C@H]4C(C)(C)[C@@H](O)CC[C@]4(C)C3=CC[C@]12C | > 40
C=C(CC[C@@H](C(=O)O)[C@H]1[C@H](O)C[C@@]2(C)C3=CC[C@H]4C(C)(C)[C@@H](OC(C)=O)CC[C@]4(C)C3=CC[C@]12C)C(C)C | 7.3
C=C(CC[C@@H](C(=O)O)[C@H]1[C@H](O)C[C@@]2(C)C3=C(CC[C@]12C)[C@@]1(C)CC[C@H](O)C(C)(C)[C@@H]1CC3=O)C(C)C | > 40
C=C(CC[C@@H](C(=O)O)[C@H]1[C@H](O)C[C@@]2(C)C3=CC[C@H]4C(C)(C)[C@H](O)CC[C@]4(C)C3=CC[C@]12C)C(C)C | > 40
C=C(CC[C@@H](C(=O)O)[C@H]1CC[C@@]2(C)C3=CC[C@H]4C(C)(C)[C@@H](O)CC[C@]4(C)C3=CC[C@]12C)C(C)C [DEHYDROEBURICOIC ACID] | 6
CC(C)=CCC[C@@H](C(=O)O)[C@H]1CC[C@@]2(C)C3=CC[C@H]4C(C)(C)[C@@H](O)CC[C@]4(C)C3=CC[C@]12C [DEHYDROTRAMETENOLIC ACID] | 20
C=C(CC[C@@H](C(=O)O)[C@H]1[C@H](O)C[C@@]2(C)C3=CC[C@H]4C(C)(C)[C@@H](O)CC[C@]4(C)C3=CC[C@]12C)C(C)C [DEHYDROTUMULOSIC ACID] | > 40
COc1cccc2c1C(=O)c1c(O)c3c(c(O)c1C2=O)C[C@@](O)(C(=O)CO)C[C@@H]3O[C@H]1C[C@H](N)[C@H](O)[C@H](C)O1 [DOXORUBICIN] | 0.01
C=C(CC[C@@H](C(=O)O)[C@H]1[C@H](O)C[C@@]2(C)C3=CC[C@H]4C(C)(C)C(=O)CC[C@]4(C)C3=CC[C@]12C)C(C)C [POLYPORENIC ACID B] | 31.8
C=C(CC[C@@H](C(=O)O)[C@H]1[C@H](O)C[C@@]2(C)C3=CC[C@@H](C(=C)C)[C@](C)(CCC(=O)O)C3=CC[C@]12C)C(C)C [PORICOIC ACID A] | > 40
